Test [1] can be described thus: hit retest on RPL19A-GFP reporter strain – cell-based, S. cerevisiae, flow cytometry, cherry picks, mother/daughter gates, confirmation (AID 2270;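 active means GFP response below 50% of the DMSO control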). Conditions: 3 h, at 10 µM, stronger effect = lower value, 100 = same GFP as DMSO wells.
The nature of test [2]: yeast TOR pathway reporter LAP4-GFP change – cell-based, cherry picks, flow cytometry, mother/daughter gates, confirmation (AID 2271;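 active means GFP response above 150% of the DMSO control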;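 further: ratio of sample to DMSO plate mean so 100% equals DMSO level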). Particulars: S. cerevisiae LAP4-GFP strain, 3 h, at 10 µM, stronger effect = higher value, 100 means same as DMSO control. In a few lines: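 Test system: GFP-fusion yeast strain. Medium: synthetic complete (SC) yeast growth medium. Timing: 3 h treatment at 30 °C with rotation. Measured by: GFP by flow cytometry. Control set: positive rapamycin (400 ng/mL), negative DMSO.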

Test [3] can be described thus: TOR pathway reporter MEP2-GFP, retest of hits – S. cerevisiae, flow cytometry GFP, cherry picks, confirmation (AID 2272;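 active means GFP response above 150% of the DMSO control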;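 further: ratio of well signal to plate DMSO mean so 100% equals DMSO level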). Particulars: S. cerevisiae MEP2-GFP strain, 3 h, at 10 µM, stronger effect = higher value.
Test [4] is described as follows: yeast AGP1-GFP fluorescence change, single-dose – cell-based, flow cytometry, S. cerevisiae, cherry picks, confirmation (AID 2273).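 Further: median GFP channel fluorescence over the whole cell population gate.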 Particulars: S. cerevisiae AGP1-GFP strain, 3 h, at 10 µM.
Test [5] in a line: TOR pathway CIT2 reporter hit retest – S. cerevisiae, GFP fusion, cherry picks, mother/daughter gates, confirmation (AID 2274). Conditions: S. cerevisiae CIT2-GFP strain, flow cytometry, 3 h, at 10 µM, stronger effect = higher value.
Setting [6] is: measured here: daughter cell gate.
Setting [7] is: measured here: mother cell gate.
The mark [8] stands for this setting: measured here: daughter cell gate response.
[9] abbreviates: measured here: mother cell gate response.

The source made the active and inactive calls.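 How the source made its calls, unless noted: active means GFP response above 150% of the DMSO level; inconclusive means fewer than 70 events counted for a yeast strain; inactive means the rest.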

As for `Cc1cccc(Nc2nc(-c3ccccn3)cs2)n1`, the GFP response vs DMSO is 77.9% (inactive) in test [1], 104% in test [1] (setting [6]), 66.6% in test [1] (setting [7]) and 110% (inactive) in test [3]. In addition, the GFP response relative to DMSO was 137% (inactive) in test [2], 138% in test [2] (setting [8]) and 120% in test [2] (setting [9]). Besides, the GFP response, % of DMSO in test [4] is 89.8% (inactive); in test [5], 100% (inactive); in test [5] (setting [6]), 121%; in test [5] (setting [7]), 83.7%.
For `COc1ccccc1NC(=O)c1ccc([N+](=O)[O-])o1`, the GFP response vs DMSO in test [1] is 102% (inactive); in test [1] (setting [6]), 102%; in test [1] (setting [7]), 101%; in test [3], 102% (inactive). Also, the GFP response relative to DMSO in test [2] was 120% (inactive); in test [2] (setting [8]) it was 115%; in test [2] (setting [9]) it was 122%. The GFP response, % of DMSO in test [4] was 99.3% (inactive); in test [5], 107% (inactive); in test [5] (setting [6]), 108%; in test [5] (setting [7]) it was 106%.
Turning to `CCCCn1c(=O)c(C(=O)OCC)c(O)c2ccccc21`, the GFP response vs DMSO in test [1] is 106% (inactive); in test [1] (setting [6]), 101%; in test [1] (setting [7]) it was 108%; in test [3] it was 99% (inactive). Besides, the GFP response relative to DMSO in test [2] is 105% (inactive); in test [2] (setting [8]), 102%; in test [2] (setting [9]), 108%. Moreover, the GFP response, % of DMSO in test [4] is 97.5% (inactive); in test [5], 94.4% (inactive); in test [5] (setting [6]), 90.2%; in test [5] (setting [7]) it was 94.4%.
With `COc1ccc(/C=N/NC(=O)C2(C)NC(C)(C)Cc3ccccc32)cc1` (stereo unspecified), the GFP response vs DMSO is 94.4% (inactive) in test [1], 94.9% in test [1] (setting [6]), 95.3% in test [1] (setting [7]) and 96.2% (inactive) in test [3]. Further, the GFP response relative to DMSO is 96.7% (inactive) in test [2], 97.6% in test [2] (setting [8]) and 96.1% in test [2] (setting [9]). Moreover, the GFP response, % of DMSO in test [4] is 99.7% (inactive); in test [5], 99.7% (inactive); in test [5] (setting [6]), 99.1%; in test [5] (setting [7]), 98.5%.
Turning to `Cc1ccccc1NC(=O)CC1SC(=O)N(c2ccccc2)C1=O` (stereo unspecified), the GFP response vs DMSO in test [1] was 94.9% (inactive); in test [1] (setting [6]), 97.3%; in test [1] (setting [7]), 91%; in test [3] it was 112% (inactive). For the same compound, the GFP response relative to DMSO is 131% (inactive) in test [2], 127% in test [2] (setting [8]) and 133% in test [2] (setting [9]). The GFP response, % of DMSO is 104% (inactive) in test [4], 104% (inactive) in test [5], 108% in test [5] (setting [6]) and 94.9% in test [5] (setting [7]).
`O=C1C(Cl)=C(N2CCN(Cc3ccccc3)CC2)C(=O)N1c1ccccc1`: the GFP response vs DMSO in test [1] was 98.6% (inactive); in test [1] (setting [6]) it was 98.4%; in test [1] (setting [7]), 98.5%; in test [3], 100% (inactive). Also, the GFP response relative to DMSO was 96.2% (inactive) in test [2], 95.6% in test [2] (setting [8]) and 96.2% in test [2] (setting [9]). Further, the GFP response, % of DMSO is 97.8% (inactive) in test [4], 99.1% (inactive) in test [5], 98.1% in test [5] (setting [6]) and 96.6% in test [5] (setting [7]).
Turning to `COc1ccc(N2C(=O)CC(Sc3nccc(C)n3)C2=O)cc1` (stereo unspecified), the GFP response vs DMSO was 97.2% (inactive) in test [1], 98% in test [1] (setting [6]), 96.5% in test [1] (setting [7]) and 104% (inactive) in test [3]. Besides, the GFP response relative to DMSO was 98.8% (inactive) in test [2], 101% in test [2] (setting [8]) and 98.5% in test [2] (setting [9]). In addition, the GFP response, % of DMSO in test [4] was 107% (inactive); in test [5], 99.3% (inactive); in test [5] (setting [6]), 96.4%; in test [5] (setting [7]) it was 100%.
As for `Cc1cc(C=C2C(=O)c3ccccc3C2=O)c(C)n1-c1cccc(C(=O)O)c1`, the GFP response vs DMSO in test [1] is 100% (inactive); in test [1] (setting [6]) it was 101%; in test [1] (setting [7]), 101%; in test [3], 101% (inactive). The GFP response relative to DMSO in test [2] was 96.1% (inactive); in test [2] (setting [8]) it was 98.2%; in test [2] (setting [9]) it was 95.1%. In addition, the GFP response, % of DMSO in test [4] is 100% (inactive); in test [5] it was 112% (inactive); in test [5] (setting [6]) it was 110%; in test [5] (setting [7]) it was 113%.
Turning to `O=c1c(-c2ccc(Cl)cc2)[n+]([O-])c2ccccc2n1O`, the GFP response vs DMSO in test [1] was 103% (inactive); in test [1] (setting [6]), 102%; in test [1] (setting [7]), 103%; in test [3], 112% (inactive). In addition, the GFP response relative to DMSO in test [2] is 193% (active); in test [2] (setting [8]) it was 141%; in test [2] (setting [9]) it was 177%. In addition, the GFP response, % of DMSO was 93% (inactive) in test [4], 92.1% (inactive) in test [5], 90.9% in test [5] (setting [6]) and 91% in test [5] (setting [7]).
For the compound `Cc1[nH]c2ccccc2c1C(=O)C(C)OC(=O)C1CCC1` (stereo unspecified), the GFP response vs DMSO is 98.2% (inactive) in test [1], 98.1% in test [1] (setting [6]), 97.8% in test [1] (setting [7]) and 110% (inactive) in test [3]. Besides, the GFP response relative to DMSO in test [2] is 100% (inactive); in test [2] (setting [8]), 101%; in test [2] (setting [9]) it was 100%. Moreover, the GFP response, % of DMSO in test [4] is 105% (inactive); in test [5] it was 106% (inactive); in test [5] (setting [6]) it was 103%; in test [5] (setting [7]), 106%.
With `CC1=CCC(C(=O)O)C(C(=O)Nc2ccc(-c3nc4ccc(C)cc4s3)cc2)C1` (stereo unspecified), the GFP response vs DMSO in test [1] was 99.2% (inactive); in test [1] (setting [6]) it was 100%; in test [1] (setting [7]) it was 100%; in test [3], 98.8% (inactive). In addition, the GFP response relative to DMSO was 96.1% (inactive) in test [2], 96.6% in test [2] (setting [8]) and 96.2% in test [2] (setting [9]). In addition, the GFP response, % of DMSO is 101% (inactive) in test [4], 112% (inactive) in test [5], 110% in test [5] (setting [6]) and 113% in test [5] (setting [7]).
On to `CCOc1cccc(C(=O)Nc2ccc(NC(=O)c3cc4ccccc4o3)c(OC)c2)c1`, for which the GFP response vs DMSO in test [1] was 96.2% (inactive); in test [1] (setting [6]) it was 96.4%; in test [1] (setting [7]), 97.2%; in test [3], 98.3% (inactive). The GFP response relative to DMSO in test [2] is 91.5% (inactive); in test [2] (setting [8]) it was 91.2%; in test [2] (setting [9]), 90.8%. Besides, the GFP response, % of DMSO was 94.8% (inactive) in test [4], 103% (inactive) in test [5], 103% in test [5] (setting [6]) and 102% in test [5] (setting [7]).
Consider `O=C1C(Cl)=C(N2CCN(Cc3ccccc3)CC2)C(=O)N1Cc1ccccc1`, for which the GFP response vs DMSO is 97% (inactive) in test [1], 98.1% in test [1] (setting [6]), 98% in test [1] (setting [7]) and 94.7% (inactive) in test [3]. Moreover, the figures for the GFP response relative to DMSO in test [2], in test [2] (setting [8]) and in test [2] (setting [9]) were 99.5% (inactive), 101% and 98.4%, respectively. The GFP response, % of DMSO in test [4] is 102% (inactive); in test [5], 100% (inactive); in test [5] (setting [6]), 101%; in test [5] (setting [7]), 99.3%.
Regarding `CCCCOc1cccc(/C=C(\C#N)C(=O)NC2CC2)c1`, the GFP response vs DMSO in test [1] is 93.5% (inactive); in test [1] (setting [6]), 92.1%; in test [1] (setting [7]), 92.5%; in test [3], 113% (inactive). In addition, the GFP response relative to DMSO in test [2] is 117% (inactive); in test [2] (setting [8]), 114%; in test [2] (setting [9]) it was 116%. The GFP response, % of DMSO was 92.7% (inactive) in test [4], 99.7% (inactive) in test [5], 99.1% in test [5] (setting [6]) and 96.1% in test [5] (setting [7]).
As to `Cc1noc2ncnc(Sc3ccccc3Cl)c12`, the GFP response vs DMSO was 106% (inactive) in test [1], 104% in test [1] (setting [6]), 105% in test [1] (setting [7]) and 109% (inactive) in test [3]. The GFP response relative to DMSO is 112% (inactive) in test [2], 111% in test [2] (setting [8]) and 112% in test [2] (setting [9]). The GFP response, % of DMSO was 101% (inactive) in test [4], 116% (inactive) in test [5], 113% in test [5] (setting [6]) and 114% in test [5] (setting [7]).
`COc1cc(OC)cc(C(=O)N2CCN(c3ccccc3F)CC2)c1`: the GFP response vs DMSO was 98.6% (inactive) in test [1], 97.3% in test [1] (setting [6]), 99.1% in test [1] (setting [7]) and 100% (inactive) in test [3]. In addition, the GFP response relative to DMSO in test [2] was 97.4% (inactive); in test [2] (setting [8]), 98.7%; in test [2] (setting [9]) it was 98.3%. Moreover, the GFP response, % of DMSO in test [4] is 98.3% (inactive); in test [5], 99.1% (inactive); in test [5] (setting [6]), 99.7%; in test [5] (setting [7]) it was 98.7%.

These data come from PubChem BioAssay.
